Measured values reported in ChEMBL document CHEMBL4145571, “Ajmaline, Oxindole, and Cytotoxic Macroline-Akuammiline Bisindole Alkaloids from Alstonia penangiana” (J Nat Prod, 2018).

How the values were obtained:
[1] = tested on: KB/VJ300; assay: Growth inhibition of human KB/VJ300 cells after 72 hrs by MTT assay; format: functional; conditions: KB/VJ300, 72 h
Outline: (§1)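 Values are mean ± SD from three independent experiments. For the KB/VJ300 line with vincristine, 0.1 μM vincristine was added alongside the test compound. The remaining method details come from earlier published procedures.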

[2] = Growth inhibition of human KB/S cells after 72 hrs by MTT assay; format: functional; outline: as §1
[3] = tested on: KB/VJ300; assay: Growth inhibition of human KB/VJ300 cells after 72 hrs in presence of 0.1 uM of vincristine by MTT assay; format: functional; conditions: KB/VJ300, 72 h; outline: as §1
[4] = tested on: MDA-MB-231; assay: Growth inhibition of human MDA-MB-231 cells after 72 hrs by MTT assay; format: functional, cell-based; conditions: MDA-MB-231, 72 h; outline: as §1
[5] = tested on: A549; assay: Growth inhibition of human A549 cells after 72 hrs by MTT assay; format: functional, cell-based; conditions: A549, 72 h; outline: as §1
[6] = tested on: HCT-116; assay: Growth inhibition of human HCT116 cells after 72 hrs by MTT assay; format: functional, cell-based; conditions: HCT-116, 72 h; outline: as §1
[7] = tested on: LNCaP; assay: Growth inhibition of human LNCAP cells after 72 hrs by MTT assay; format: functional, cell-based; outline: as §1
[8] = tested on: MCF7; assay: Growth inhibition of human MCF7 cells after 72 hrs by MTT assay; format: functional, cell-based; conditions: MCF7, 72 h; outline: as §1
[9] = tested on: PC-3; assay: Growth inhibition of human PC3 cells after 72 hrs by MTT assay; format: functional, cell-based; conditions: PC-3, 72 h; outline: as §1
[10] = tested on: HT-29; assay: Growth inhibition of human HT-29 cells after 72 hrs by MTT assay; format: functional, cell-based; conditions: HT-29, 72 h; outline: as §1

Structure (SMILES)	IC50 [1]	IC50 [2]	IC50 [3]	IC50 [4]	IC50 [5]	IC50 [6]	IC50 [7]	IC50 [8]	IC50 [9]	IC50 [10]
CC[C@]1(O)C[C@H]2CN(CCc3c([nH]c4ccccc34)[C@@](C(=O)OC)(c3cc4c(cc3OC)N(C=O)[C@H]3[C@@](O)(C(=O)OC)[C@H](OC(C)=O)[C@]5(CC)C=CCN6CC[C@]43[C@@H]65)C2)C1 [VINCRISTINE]	3.9 µM	0.0003 µM								
COc1ccc(CCN(C)CCCC(C#N)(c2ccc(OC)c(OC)c2)C(C)C)cc1OC (stereo not drawn) [VERAPAMIL]			0.1 µM							
C/C=C1/CN2CC[C@@]34c5cc([C@@H](C)[C@H]6[C@@H]7C[C@H]8c9c(c%10ccccc%10n9C)C[C@@H]([C@@H]7CO[C@@H]6O)N8C)c(OC)cc5N(C)[C@H]3[C@@H]2C[C@H]1C4C(=O)OC (stereo partly drawn)	> 10 µM	2 µM	> 10 µM	5.2 µM	8.3 µM	6.6 µM	6.9 µM	3.8 µM	> 10 µM	0.7 µM
